Experiments:
[1] = Half-life values were derived from the decay rate constant (k) by fitting the concentration and time values to the exponential decay function at pH 7; format: ADME
How it was run: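 Compounds at 20 μM in 25 mM K2PO4 buffer, pH 7, room temperature; aliquots taken over time and quantified by C18 reverse-phase HPLC (UV 250 nm, external calibration). t1/2 = ln(2)/k, with k from fitting concentration vs time to C = C0e^(-kt).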

[2] = The rate of hydrolytic cleavage in plasma was assessed by incubating compounds (30 uM) at 37 degrees Celsius with human plasma adjusted to pH 7; format: ADME
How it was run: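 Human plasma brought to pH 7 with K2PO4 (50 mM final), compounds at 30 μM, 37 °C. Timed aliquots quenched with 2 volumes acidified acetonitrile and centrifuged. Supernatant quantified by reverse-phase HPLC at 250 nm. t1/2 from single-exponential decay fit, t1/2 = ln(2)/k.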

Oryctolagus cuniculus = species on record: Oryctolagus cuniculus; experiment: Inhibitory activity was determined in PAF-induced serotonin release from rabbit platelets; format: functional
Rattus norvegicus [3] = experiment: In vivo potency for complete inhibition of LPS-induced intestinal damage in rat by intravenous administration; format: functional
How it was run: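 Sprague–Dawley rats, 200–225 g. Compound or vehicle (25 mM sodium acetate, pH 4) given i.v. via tail vein, then LPS 25 mg/kg 30 min later. Rats killed 30 min after LPS; luminal rinse of a 15 cm intestinal segment from the duodenum assayed for hemoglobin by hemoglobinometer against standards.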

Rattus norvegicus [4] = experiment: In vivo potency for inhibition of LPS-induced hypotension in rat by intra arterial (i.a.) administration; format: functional
How it was run: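 Rats recovered ≥1 h after surgery; baseline arterial pressure normalized to 100 mmHg. Compound given intraarterially in DMSO/PEG 400/45% hydroxypropyl-β-cyclodextrin/0.9% saline (2.5:20:30:47.5) 15 min before an i.a. bolus of E. coli LPS 0111:B4, 25 mg/kg in PBS pH 7.4. Pressure read every 1 min. Percent inhibition from area under the pressure–time curve versus vehicle.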

Rattus norvegicus [5] = experiment: In vivo potency for inhibition of PAF-induced cutaneous vascular permeability in rat by intravenous administration; format: functional

Row | Structure (SMILES) | half-life [1] [h] | half-life at 30 µM [2] [h] | Kb (Oryctolagus cuniculus) [nM] | Dose (Rattus norvegicus [3]) [mg/kg] | ED50 (Rattus norvegicus [4]) [mg/kg] | ED50 (Rattus norvegicus [5]) [mg/kg]
1 | CN(C)C(=O)OC[n+]1cccc([C@H]2SCc3c(C(=O)c4cn(C(=O)N(C)C)c5cc(-c6ccc(F)cc6)ccc45)ccn32)c1.[Cl-] | > 167 | > 10 |  |  |  | 
2 | Cc1oc(=O)oc1C[n+]1cccc([C@H]2SCc3c(C(=O)c4cn(C(=O)N(C)C)c5cc(-c6ccc(F)cc6)ccc45)ccn32)c1.[Cl-] | 4.1 | 0.0467 |  |  |  | 
3 | CN(C)C(=O)n1cc(C(=O)c2ccn3c2CS[C@@H]3c2cccnc2)c2ccc(-c3ccc(F)cc3)cc21 |  |  | 1.1 | 0.1 | 0.01 | 0.006
4 | CN(C)C(=O)n1cc(C(=O)c2ccn3c2CS[C@@H]3c2ccc[n+](COC(=O)C(C)(C)C)c2)c2ccc(-c3ccc(F)cc3)cc21.[Cl-] | 45.3 | 0.347 |  |  |  | 
5 | CN(C)C(=O)n1cc(C(=O)c2ccn3c2CS[C@@H]3c2ccc[n+](COC(=O)c3ccccc3)c2)c2ccc(-c3ccc(F)cc3)cc21.[Cl-] | 8.5 | 0.0167 |  |  |  | 
6 | CC(=O)OC[n+]1cccc([C@H]2SCc3c(C(=O)c4cn(C(=O)N(C)C)c5cc(-c6ccc(F)cc6)ccc45)ccn32)c1.[Cl-] | 9 | 0.0433 |  |  |  | 
7 | CC(OC(=O)C(C)(C)C)[n+]1cccc([C@H]2SCc3c(C(=O)c4cn(C(=O)N(C)C)c5cc(-c6ccc(F)cc6)ccc45)ccn32)c1.[Cl-] (stereo not given in full) | 17.6 | 0.518 |  |  |  | 
8 | COC(=O)OC[n+]1cccc([C@H]2SCc3c(C(=O)c4cn(C(=O)N(C)C)c5cc(-c6ccc(F)cc6)ccc45)ccn32)c1.[Cl-] | 1.6 | 0.0167 |  |  |  | 
9 | COC(=O)[C@@H]1CCCN1C(=O)OC[n+]1cccc([C@H]2SCc3c(C(=O)c4cn(C(=O)N(C)C)c5cc(-c6ccc(F)cc6)ccc45)ccn32)c1.[Cl-] | 128 | 2.67 |  |  |  | 
